According to ChEMBL document CHEMBL1765074, “Synthesis, evaluation and structural studies of antiproliferative tubulin-targeting azetidin-2-ones” (Bioorg Med Chem, 2011):
pIC50: −log10 of the molar value.

Columns and labels:
[1] = tested on: MCF7; assay: Antiproliferative activity against human MCF7 cells by MTT assay; type: functional, cell-based
How it was run: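 MCF-7 cells grown in Eagle's MEM with 10% FBS, 2 mM L-glutamine, penicillin/streptomycin and 1% non-essential amino acids. Seeded at 2.5×10^4 cells/mL, left 24 h at 37°C, then treated 72 h across 1 nM–100 μM from ethanol stocks (vehicle 1% v/v). MTT at 1 mg/mL final for 2 h in darkness, DMSO solubilisation, absorbance read. IC50 is the mean of at least three experiments in triplicate.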

[2] = Inhibition of bovine tubulin polymerization by spectrophotometry; design: species or system Bos taurus
How it was run: (§1)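 Purified bovine tubulin was mixed with GTP and polymerisation started by warming from 4 °C to 37 °C. Absorbance at 340 nm was recorded every 30 s for 60 min at 37 °C, with 1% v/v ethanol as vehicle. Fold change in Vmax was calculated against the ethanol control. Runs were in triplicate.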

[3] = Cytotoxicity against CD-1 mouse mammary epithelial cells seeded at 50000 cells/ml assessed as viable cells at 10 uM after 72 hrs by alamar blue assay; type: cell-based, Epithelial cell; details: read-out: Activity
How it was run: (§2)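 Primary mammary epithelial cells came from 14-18 day pregnant CD-1 mice and were seeded at 25,000 or 50,000 cells/mL. After 24 h they were exposed 72 h to 1 nM–100 μM compound from ethanol stocks (vehicle ethanol 1% v/v). Viability was read with alamar blue.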

[4] = Cytotoxicity against CD-1 mouse mammary epithelial cells seeded at 25000 cells/ml assessed as viable cells at IC50 after 72 hrs by alamar blue assay; type: cell-based, Epithelial cell; details: read-out: Activity; how it was run: as §2
[5] = species on record: Bos taurus; assay: Inhibition of bovine tubulin polymerization assessed as reduction in Vmax at 10 uM by spectrophotometry; how it was run: as §1
[6] = tested on: MDA-MB-231; assay: Antiproliferative activity against human MDA-MB-231 cells by MTT assay; type: functional, cell-based
How it was run: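 MDA-MB-231 cells in DMEM with 10% FBS, 2 mM L-glutamine and penicillin/streptomycin were seeded at 2.5×10^4 cells/mL and held 24 h at 37°C. They then got ethanol-stock compound over 1 nM–100 μM (vehicle 1% v/v ethanol) for 72 h. MTT at 1 mg/mL final was added for 2 h in the dark, then DMSO for 20 min before absorbance. Untreated = 100% viability. IC50 is the mean ± S.E.M. of ≥3 triplicate experiments.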

[7] = Inhibition of bovine tubulin polymerization assessed as concentration required for 50% Vmax inhibition by spectrophotometry; design: species or system Bos taurus
[8] = Cytotoxicity against CD-1 mouse mammary epithelial cells seeded at 50000 cells/ml assessed as viable cells at IC50 after 72 hrs by alamar blue assay; type: cell-based, Epithelial cell; details: read-out: Activity; how it was run: as §2
[9] = Cytotoxicity against CD-1 mouse mammary epithelial cells seeded at 25000 cells/ml assessed as viable cells at 10 uM after 72 hrs by alamar blue assay; type: cell-based, Epithelial cell; details: read-out: Activity; how it was run: as §2

pIC50 [1] | SMILES | other results
5.18 | COc1ccc([C@@H]2C(c3cc4ccccc4n3C)C(=O)N2c2cc(OC)c(OC)c(OC)c2)cc1 (stereo partly drawn) | –
8.15 | COc1ccc([C@@H]2[C@@H](c3cccs3)C(=O)N2c2cc(OC)c(OC)c(OC)c2)cc1O | pIC50 [2]: 5.20; viability at 72 h, 10 µM [3]: 74.8%; viability at 72 h [4]: 90.7%; fold change (FC) [5]: 3.2; pIC50 [6]: 6.74; pIC50 [7]: 5.86; viability at 72 h [8]: 90.6%; viability at 72 h, 10 µM [9]: 71.2%
5.96 | COc1ccc([C@@H]2[C@@H](C(O)c3ccoc3)C(=O)N2c2cc(OC)c(OC)c(OC)c2)cc1 (stereo partly drawn) | –
5.92 | COc1ccc([C@@H]2[C@@H](C(O)c3cccs3)C(=O)N2c2cc(OC)c(OC)c(OC)c2)cc1 (stereo partly drawn) | –
5.90 | COc1ccc([C@@H]2[C@@H](C(O)c3ccc(C)s3)C(=O)N2c2cc(OC)c(OC)c(OC)c2)cc1 (stereo partly drawn) | –
6.02 | COc1ccc([C@@H]2[C@@H](C(=O)c3cccs3)C(=O)N2c2cc(OC)c(OC)c(OC)c2)cc1 | –
6.33 | COc1ccc([C@@H]2[C@@H](C(=O)c3ccsc3)C(=O)N2c2cc(OC)c(OC)c(OC)c2)cc1 | –
5.39 | COc1ccc([C@@H]2/C(=C/c3cccs3)C(=O)N2c2cc(OC)c(OC)c(OC)c2)cc1 | –
6.24 | COc1ccc(C2/C(=C/c3ccc(C)s3)C(=O)N2c2cc(OC)c(OC)c(OC)c2)cc1 (stereo not drawn) | –
6.24 | COc1ccc([C@@H]2C(C3CCCCC3)C(=O)N2c2cc(OC)c(OC)c(OC)c2)cc1 (mixture of isomers) | –
4.36 | COc1ccc([C@H]2N(c3cc(OC)c(OC)c(OC)c3)C(=O)C2(C)c2ccccc2)cc1 (mixture of isomers) | –

SMILES | pIC50 [1] | other results
COc1ccc([C@@H]2[C@@H](c3ccsc3)C(=O)N2c2cc(OC)c(OC)c(OC)c2)cc1O | 8.00 | pIC50 [6]: 7.31
COc1ccc([C@@H]2[C@@H](c3cccs3)C(=O)N2c2cc(OC)c(OC)c(OC)c2)cc1N | 7.38 | pIC50 [6]: 6.96
